Measured values as given in ChEMBL document CHEMBL4351001, “2-Aminoimidazole-based antagonists of the 5-HT6 receptor - A new concept in aminergic GPCR ligand design” (Eur J Med Chem, 2019).
pKi: −log10 of the molar value.

Biological target: T1, 5-hydroxytryptamine receptor 1A (Homo sapiens, UniProt P08908)
T1 sequence (P08908 whole entry): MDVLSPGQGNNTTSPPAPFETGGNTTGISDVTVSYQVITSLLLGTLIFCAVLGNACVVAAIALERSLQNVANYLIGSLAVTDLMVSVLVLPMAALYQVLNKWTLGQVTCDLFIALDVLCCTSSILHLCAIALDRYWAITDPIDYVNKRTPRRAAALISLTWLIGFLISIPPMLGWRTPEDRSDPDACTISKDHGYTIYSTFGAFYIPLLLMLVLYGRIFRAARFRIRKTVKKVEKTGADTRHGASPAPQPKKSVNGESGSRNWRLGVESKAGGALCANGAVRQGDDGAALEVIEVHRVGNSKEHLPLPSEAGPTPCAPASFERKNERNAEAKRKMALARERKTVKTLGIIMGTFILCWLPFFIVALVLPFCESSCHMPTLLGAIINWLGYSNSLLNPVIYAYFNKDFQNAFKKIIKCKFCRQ
Assay: Displacement of [3H]-8-OH-DPAT from human 5HT1A receptor expressed in HEK293 cells incubated for 1 hr by liquid scintillation counter method
Assay type: cell-based
Conditions: hek293; call rule not given here
Procedure, shortened: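 HEK293 cells stably expressing human 5-HT1AR; membranes in 50 mM Tris–HCl, 0.1 mM EDTA, 4 mM MgCl2, 10 μM pargyline, 0.1% ascorbate; incubated 1 h at room temperature, then filtered. Nonspecific binding defined with 10 μM 5-HT.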

Structure (SMILES) | Ki
COc1ccc2c(c1)c(-c1[nH]c(NCc3ccccc3)nc1C)cn2S(=O)(=O)c1ccccc1 | Not Active
Cc1sc(N)nc1-c1cn(S(=O)(=O)c2cccc3ccccc23)c2ccccc12 | Not Active
Cc1sc(N)nc1-c1cn(S(=O)(=O)c2ccccc2)c2ccccc12 | Not Active

Same assay, conditions: read-out: Ki

Structure (SMILES) | pKi
CC(=O)N1CCn2c1nc(C)c2-c1cn(S(=O)(=O)c2ccccc2)c2ccccc12 | < 5.00
CCC(=O)Nc1nc(C)c(-c2cn(S(=O)(=O)c3cccc(F)c3)c3ccc(OC)cc23)[nH]1 | < 5.00
CC(=O)Nc1ncc(-c2cn(S(=O)(=O)c3ccccc3)c3ccccc23)[nH]1 | < 5.00
COc1ccc2c(c1)c(-c1[nH]c(NC(C)=O)nc1C)cn2S(=O)(=O)c1cccc(F)c1 | < 5.00
COc1ccc2c(c1)c(-c1[nH]c(N)nc1C)cn2S(=O)(=O)c1cccc2ccccc12 | < 5.00
CC(=O)N1CCCn2c1nc(C)c2-c1cn(S(=O)(=O)c2ccccc2)c2ccccc12 | < 5.00
CCC(=O)Nc1nc(C)c(-c2cccc3c2ccn3S(=O)(=O)c2ccccc2)[nH]1 | < 5.00
Cl.Nc1ncc(-c2cn(S(=O)(=O)c3ccccc3)c3ccccc23)[nH]1 | 6.90
COc1ccc2c(c1)c(-c1[nH]c(N)nc1C)cn2S(=O)(=O)c1cccc(F)c1.Cl | < 5.00
COc1ccc2c(c1)c(-c1[nH]c(N)nc1C)cn2S(=O)(=O)c1ccccc1.Cl | < 5.00
CCc1nc(N)[nH]c1-c1cn(S(=O)(=O)c2ccccc2)c2ccc(OC)cc12.Cl | < 5.00
CC(=O)Nc1nc(C)c(-c2c(C)n(S(=O)(=O)c3ccccc3)c3ccccc23)[nH]1 | < 5.00
CCc1nc(NC(C)=O)[nH]c1-c1cn(S(=O)(=O)c2ccccc2)c2ccc(OC)cc12 | < 5.00
COc1ccc2c(c1)c(-c1[nH]c3nccc[n+]3c1C)cn2S(=O)(=O)c1ccccc1.[Br-] | < 5.00
COc1ccc2c(c1)c(-c1cnc(NC(C)=O)[nH]1)cn2S(=O)(=O)c1ccccc1 | < 5.00
COc1ccc2c(c1)c(-c1[nH]c(NC(C)=O)nc1C)cn2S(=O)(=O)c1ccccc1 | < 5.00

System: not listed separately
Assay: Solubility of compound in water
Assay type: physicochemical
Conditions: buffer

Structure (SMILES) | solubility
COc1ccc2c(c1)c(-c1nc(N)sc1C)cn2S(=O)(=O)c1ccccc1 | Insoluble
COc1ccc2c(c1)c(-c1[nH]c3cccc[n+]3c1C)cn2S(=O)(=O)c1ccccc1.[Br-] | Soluble
CC(=O)N1CCn2c1nc(C)c2-c1cn(S(=O)(=O)c2ccccc2)c2ccccc12 | Insoluble
CCC(=O)Nc1nc(C)c(-c2cn(S(=O)(=O)c3cccc(F)c3)c3ccc(OC)cc23)[nH]1 | Insoluble
COc1ccc2c(c1)c(-c1nc(N)sc1C)cn2S(=O)(=O)c1cccc2ccccc12 | Insoluble
CC(=O)Nc1ncc(-c2cn(S(=O)(=O)c3ccccc3)c3ccccc23)[nH]1 | Insoluble
COc1ccc2c(c1)c(-c1[nH]c(NC(C)=O)nc1C)cn2S(=O)(=O)c1ccc2ccccc2c1 | Insoluble
CCC(=O)Nc1nc(C)c(-c2cn(S(=O)(=O)c3cccc4ccccc34)c3ccccc23)[nH]1 | Insoluble
COc1ccc2c(c1)c(-c1[nH]c(NCc3ccccc3)nc1C)cn2S(=O)(=O)c1ccccc1 | Insoluble
COc1ccc2c(c1)c(-c1[nH]c(N)nc1C)cn2S(=O)(=O)c1ccc2ccccc2c1.Cl | Soluble
COc1ccc2c(c1)c(-c1[nH]c(NC(C)=O)nc1C)cn2S(=O)(=O)c1cccc2ccccc12 | Insoluble
Cc1sc(N)nc1-c1cn(S(=O)(=O)c2cccc3ccccc23)c2ccccc12 | Insoluble
CCc1nc(N)[nH]c1-c1cn(S(=O)(=O)c2ccccc2)c2ccccc12.Cl | Soluble
COc1ccc2c(c1)c(-c1[nH]c(NC(C)=O)nc1C)cn2S(=O)(=O)c1cccc(F)c1 | Insoluble
COc1ccc2c(c1)c(-c1nc(N)sc1C)cn2S(=O)(=O)c1ccc2ccccc2c1 | Insoluble
CC(=O)N1CCCn2c1nc(C)c2-c1cn(S(=O)(=O)c2ccccc2)c2ccccc12 | Insoluble
CCC(=O)Nc1nc(C)c(-c2cccc3c2ccn3S(=O)(=O)c2ccccc2)[nH]1 | Insoluble
CCC(=O)Nc1nc(C)c(-c2cn(S(=O)(=O)c3cccc4ccccc34)c3ccc(OC)cc23)[nH]1 | Insoluble

Structure (SMILES) | solubility
Cl.Nc1ncc(-c2cn(S(=O)(=O)c3ccccc3)c3ccccc23)[nH]1 | Soluble
Cc1sc(N)nc1-c1cn(S(=O)(=O)c2ccccc2)c2ccccc12 | Insoluble
COc1ccc2c(c1)c(-c1[nH]c(N)nc1C)cn2S(=O)(=O)c1cccc(F)c1.Cl | Soluble
COc1ccc2c(c1)c(-c1[nH]c(N)nc1C)cn2S(=O)(=O)c1ccccc1.Cl | Soluble
COc1ccc2c(c1)c(-c1cnc(N)[nH]1)cn2S(=O)(=O)c1cccc(F)c1.Cl | Soluble
CCc1nc(N)[nH]c1-c1cn(S(=O)(=O)c2ccccc2)c2ccc(OC)cc12.Cl | Soluble
CC(=O)Nc1nc(C)c(-c2c(C)n(S(=O)(=O)c3ccccc3)c3ccccc23)[nH]1 | Insoluble
COc1ccc2c(c1)c(-c1cnc(NC(C)=O)[nH]1)cn2S(=O)(=O)c1cccc(F)c1 | Insoluble
CCc1nc(NC(C)=O)[nH]c1-c1cn(S(=O)(=O)c2ccccc2)c2ccc(OC)cc12 | Insoluble
COc1ccc2c(c1)c(-c1[nH]c3nccc[n+]3c1C)cn2S(=O)(=O)c1ccccc1.[Br-] | Soluble
COc1ccc2c(c1)c(-c1cnc(NC(C)=O)[nH]1)cn2S(=O)(=O)c1ccccc1 | Insoluble
CCC(=O)Nc1nc(C)c(-c2cn(S(=O)(=O)c3ccc4ccccc4c3)c3ccc(OC)cc23)[nH]1 | Insoluble
CC(=O)Nc1nc(C)c(-c2cn(S(=O)(=O)c3cccc4ccccc34)c3ccccc23)[nH]1 | Insoluble
CCC(=O)Nc1nc(C)c(-c2ccc3ccn(S(=O)(=O)c4ccccc4)c3c2)[nH]1 | Insoluble
Cl.Nc1ncc(-c2cccc3c2ccn3S(=O)(=O)c2ccccc2)[nH]1 | Soluble
COc1ccc2c(c1)c(-c1[nH]c(NC(C)=O)nc1C)cn2S(=O)(=O)c1ccccc1 | Insoluble
CCC(=O)Nc1nc(CC)c(-c2cn(S(=O)(=O)c3ccccc3)c3ccc(OC)cc23)[nH]1 | Insoluble
CCc1nc(NC(C)=O)[nH]c1-c1cn(S(=O)(=O)c2ccccc2)c2ccccc12 | Insoluble

Biological target: 5-hydroxytryptamine receptor 2A (Homo sapiens, UniProt P28223)
Assay: Displacement of [3H]ketanserin from human 5HT2A receptor expressed in CHOK1 cells incubated for 1 hr by liquid scintillation counter method
Assay type: cell-based
Conditions: not given

5-hydroxytryptamine receptor 2A, sequence (P28223 whole entry): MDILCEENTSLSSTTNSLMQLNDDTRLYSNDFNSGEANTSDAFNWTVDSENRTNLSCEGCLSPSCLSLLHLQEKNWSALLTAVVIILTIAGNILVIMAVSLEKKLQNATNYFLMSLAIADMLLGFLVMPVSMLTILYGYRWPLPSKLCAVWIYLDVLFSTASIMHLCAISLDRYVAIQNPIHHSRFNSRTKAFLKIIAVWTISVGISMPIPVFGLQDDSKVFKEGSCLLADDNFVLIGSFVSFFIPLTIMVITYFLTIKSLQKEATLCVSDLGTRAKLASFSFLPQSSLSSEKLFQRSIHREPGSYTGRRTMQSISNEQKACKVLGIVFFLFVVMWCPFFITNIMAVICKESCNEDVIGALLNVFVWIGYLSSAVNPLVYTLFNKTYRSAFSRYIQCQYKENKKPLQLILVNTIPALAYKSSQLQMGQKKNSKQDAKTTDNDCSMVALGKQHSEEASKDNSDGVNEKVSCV

Structure (SMILES) | Ki
Cc1sc(N)nc1-c1cn(S(=O)(=O)c2cccc3ccccc23)c2ccccc12 | Not Active

Same assay, conditions: read-out: Ki

Structure (SMILES) | pKi
COc1ccc2c(c1)c(-c1nc(N)sc1C)cn2S(=O)(=O)c1ccccc1 | 5.61
COc1ccc2c(c1)c(-c1[nH]c3cccc[n+]3c1C)cn2S(=O)(=O)c1ccccc1.[Br-] | < 5.00
CC(=O)N1CCn2c1nc(C)c2-c1cn(S(=O)(=O)c2ccccc2)c2ccccc12 | < 5.00
CCC(=O)Nc1nc(C)c(-c2cn(S(=O)(=O)c3cccc(F)c3)c3ccc(OC)cc23)[nH]1 | < 5.00
COc1ccc2c(c1)c(-c1[nH]c(NC(C)=O)nc1C)cn2S(=O)(=O)c1ccc2ccccc2c1 | < 5.00
CCC(=O)Nc1nc(C)c(-c2cn(S(=O)(=O)c3cccc4ccccc34)c3ccccc23)[nH]1 | < 5.00
COc1ccc2c(c1)c(-c1[nH]c(N)nc1C)cn2S(=O)(=O)c1ccc2ccccc2c1.Cl | 5.98
COc1ccc2c(c1)c(-c1[nH]c(NC(C)=O)nc1C)cn2S(=O)(=O)c1cccc2ccccc12 | < 5.00
CCc1nc(N)[nH]c1-c1cn(S(=O)(=O)c2ccccc2)c2ccccc12.Cl | 6.97
COc1ccc2c(c1)c(-c1[nH]c(NC(C)=O)nc1C)cn2S(=O)(=O)c1cccc(F)c1 | < 5.00
COc1ccc2c(c1)c(-c1[nH]c(N)nc1C)cn2S(=O)(=O)c1cccc2ccccc12 | 5.78
CC(=O)N1CCCn2c1nc(C)c2-c1cn(S(=O)(=O)c2ccccc2)c2ccccc12 | < 5.00
CCC(=O)Nc1nc(C)c(-c2cccc3c2ccn3S(=O)(=O)c2ccccc2)[nH]1 | < 5.00
Cl.Nc1ncc(-c2cn(S(=O)(=O)c3ccccc3)c3ccccc23)[nH]1 | 6.05
COc1ccc2c(c1)c(-c1[nH]c(N)nc1C)cn2S(=O)(=O)c1cccc(F)c1.Cl | 5.95
COc1ccc2c(c1)c(-c1[nH]c(N)nc1C)cn2S(=O)(=O)c1ccccc1.Cl | 6.17
CCc1nc(N)[nH]c1-c1cn(S(=O)(=O)c2ccccc2)c2ccc(OC)cc12.Cl | 6.18
COc1ccc2c(c1)c(-c1cnc(NC(C)=O)[nH]1)cn2S(=O)(=O)c1cccc(F)c1 | < 5.00
CCc1nc(NC(C)=O)[nH]c1-c1cn(S(=O)(=O)c2ccccc2)c2ccc(OC)cc12 | < 5.00
COc1ccc2c(c1)c(-c1[nH]c3nccc[n+]3c1C)cn2S(=O)(=O)c1ccccc1.[Br-] | < 5.00
CCC(=O)Nc1nc(C)c(-c2cn(S(=O)(=O)c3ccc4ccccc4c3)c3ccc(OC)cc23)[nH]1 | < 5.00
CCC(=O)Nc1nc(C)c(-c2ccc3ccn(S(=O)(=O)c4ccccc4)c3c2)[nH]1 | 5.13
Cl.Nc1ncc(-c2cccc3c2ccn3S(=O)(=O)c2ccccc2)[nH]1 | 5.64
COc1ccc2c(c1)c(-c1[nH]c(NC(C)=O)nc1C)cn2S(=O)(=O)c1ccccc1 | < 5.00
CCc1nc(NC(C)=O)[nH]c1-c1cn(S(=O)(=O)c2ccccc2)c2ccccc12 | < 5.00

System: not listed separately
Assay: in vitro
Conditions: rat, liver microsomes

Structure (SMILES) | microsomal CLint [µL/min/mg]
O=S(=O)(c1ccccc1)c1cnc2c(N3CCNCC3)cccc2c1 [INTEPIRDINE] | 6.6

Same assay, conditions: rat, microsomes

Structure (SMILES) | microsomal CLint [µL/min/mg]
Fc1ccc2c(CCNCc3cccc(OCC(F)(F)C(F)F)c3)c[nH]c2c1 [IDALOPIRDINE] | 99.3
